Laboratory results taken from ChEMBL document CHEMBL1137710, “Synthesis and in vitro antitumor activity of new quinoxaline derivatives” (2009).

What was measured:
Assay type in all cases: functional
[1] = system: CCRF-CEM; test: Growth inhibition of human CCRF-CEM cells after 48 hrs by sulforhodamine B assay
Outline: (§1)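 NCI 60-human-tumor-cell-line panel, with compounds tested over a 5-log dose range. Values are taken from dose-response curves as log10 molar concentrations: GI50 is 50% net growth inhibition, TGI is total growth inhibition, and LC50 is 50% net cell death.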

[2] = system: SN12C; test: Growth inhibition of human SN12C cells after 48 hrs by sulforhodamine B assay
Outline: (§2)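 Run in the NCI 60-human-tumour-cell-line panel, tested over a 5-log dose range. Dose–response curves gave three values per cell line, each as a log10 molar concentration: GI50 (50% inhibition of net cell growth), TGI (total inhibition of net growth) and LC50 (50% net cell death). The mean graph midpoint is the arithmetic mean over all lines, with insensitive lines entered at the highest concentration tested.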

[3] = system: NCI-H226; test: Growth inhibition of human NCI-H226 cells after 48 hrs by sulforhodamine B assay; conditions: NCI-H226, 48 h; outline: as §1
[4] = system: SR; test: Growth inhibition of human SR cells after 48 hrs by sulforhodamine B assay; outline: as §2
[5] = system: UO-31; test: Growth inhibition of human UO31 cells after 48 hrs by sulforhodamine B assay; conditions: UO-31, 48 h; outline: as §2
[6] = system: MOLT-4; test: Growth inhibition of human MOLT4 cells after 48 hrs by sulforhodamine B assay; conditions: MOLT-4, 48 h; outline: as §1
[7] = system: TK-10; test: Growth inhibition of human TK10 cells after 48 hrs by sulforhodamine B assay; conditions: TK-10, 48 h; outline: as §2
[8] = system: NCI-H460; test: Growth inhibition of human NCI-H460 cells after 48 hrs by sulforhodamine B assay; conditions: NCI-H460, 48 h; outline: as §1
[9] = system: HL-60(TB); test: Growth inhibition of human HL-60(TB) cells after 48 hrs by sulforhodamine B assay; conditions: HL-60, 48 h
Outline: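 Tested only on compounds active in a three-line prescreen, in the NCI 60-human-tumour-cell-line panel over a 5-log dose range. Values come from dose–response curves as log10 molar GI50, the concentration inhibiting 50% net cell growth. Log10 TGI (total growth inhibition) and log10 LC50 (50% net cell death) were derived too. Mean graph midpoints include insensitive lines at the highest concentration tested.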

[10] = system: UACC-257; test: Growth inhibition of human UACC257 cells after 48 hrs by sulforhodamine B assay; conditions: UACC-257, 48 h; outline: as §2
[11] = system: PC-3; test: Growth inhibition of human PC3 cells after 48 hrs by sulforhodamine B assay; conditions: PC-3, 48 h; outline: as §1
[12] = system: ACHN; test: Growth inhibition of human ACHN cells after 48 hrs by sulforhodamine B assay
[13] = system: EKVX; test: Growth inhibition of human EKVX cells after 48 hrs by sulforhodamine B assay; outline: as §1
[14] = system: A498; test: Growth inhibition of human A498 cells after 48 hrs by sulforhodamine B assay; conditions: A498, 48 h; outline: as §1
[15] = system: SK-OV-3; test: Growth inhibition of human SKOV3 cells after 48 hrs by sulforhodamine B assay; conditions: SK-OV-3, 48 h; outline: as §1
[16] = system: OVCAR-8; test: Growth inhibition of human OVCAR8 cells after 48 hrs by sulforhodamine B assay; conditions: OVCAR-8, 48 h; outline: as §1
[17] = system: HCT-15; test: Growth inhibition of human HCT15 cells after 48 hrs by sulforhodamine B assay; conditions: HCT-15, 48 h; outline: as §1
[18] = system: IGROV-1; test: Growth inhibition of human IGROV1 cells after 48 hrs by sulforhodamine B assay; conditions: IGROV-1, 48 h; outline: as §1
[19] = system: MCF7; test: Growth inhibition of human MCF7 cells after 48 hrs by sulforhodamine B assay; conditions: MCF7, 48 h; outline: as §1
[20] = system: Malme-3M; test: Growth inhibition of human MALME-3M cells after 48 hrs by sulforhodamine B assay; outline: as §1
[21] = system: HOP-62; test: Growth inhibition of human HOP62 cells after 48 hrs by sulforhodamine B assay; conditions: HOP-62, 48 h; outline: as §1
[22] = system: A549; test: Growth inhibition of human A549 cells after 48 hrs by sulforhodamine B assay; conditions: A549, 48 h; outline: as §1
[23] = system: NCI-H460; test: Anticancer activity against human NCI-H460 cells assessed as cell growth at 100 uM after 48 hrs by sulforhodamine B assay; conditions: NCI-H460, 48 h, read-out: Activity
[24] = system: DU-145; test: Growth inhibition of human DU145 cells after 48 hrs by sulforhodamine B assay; conditions: DU-145, 48 h; outline: as §1
[25] = system: KM12; test: Growth inhibition of human KM12 cells after 48 hrs by sulforhodamine B assay; conditions: KM12, 48 h; outline: as §1
[26] = system: T47D; test: Growth inhibition of human T47D cells after 48 hrs by sulforhodamine B assay; outline: as §2
[27] = read-out: pLC50 (the source's name) (converted)

Work on Nc1cc(N)c2nc(-c3ccccc3)c(Oc3ccc(Cl)c(Cl)c3)nc2c1 yielded a GI50 [1] of 2.95 µM, an LC50 [1] greater than 100 µM and a TGI ([1]; read-out: pTGI (converted)) greater than 100 µM. It also gave a GI50 [2] of 11.5 µM, a CC50 [2, 27] greater than 100 µM and a TGI ([2]; read-out: pTGI (converted)) greater than 100 µM. For the same compound, the GI50 [3] was 15.1 µM, the LC50 [3] was greater than 100 µM and the TGI ([3]; read-out: pTGI (converted)) was 49 µM. It also gave an LC50 (concentration giving 50% net cell death) [4] greater than 100 µM, a GI50 [5] of 4.07 µM and a CC50 [5, 27] greater than 100 µM. For the same compound, the TGI ([5]; read-out: pTGI (converted)) was greater than 100 µM, the GI50 [6] was 6.31 µM and the LC50 [6] was greater than 100 µM. It also gave a TGI ([6]; read-out: pTGI (converted)) greater than 100 µM, a GI50 [7] of 24.5 µM and a CC50 [7, 27] greater than 100 µM. The TGI ([7]; read-out: pTGI (converted)) was 63.1 µM, the GI50 [8] was 18.2 µM and the LC50 (50% net cell kill) [8] was greater than 100 µM. For the same compound, the TGI ([8]; read-out: pTGI (converted)) was 70.8 µM, the GI50 [9] was 5.13 µM and the LC50 [9] was greater than 100 µM. It also gave a TGI ([9]; read-out: pTGI (converted)) greater than 100 µM, a GI50 [10] of 28.2 µM and a CC50 [10, 27] greater than 100 µM. For the same compound, the TGI ([10]; read-out: pTGI (converted)) was 87.1 µM, the GI50 [11] was 3.02 µM and the CC50 [11, 27] was greater than 100 µM. For the same compound, the TGI ([11]; read-out: pTGI (converted)) was 14.5 µM, the GI50 [12] was 9.33 µM and the CC50 [12, 27] was greater than 100 µM. The TGI ([12]; read-out: pTGI (converted)) was 47.9 µM, the GI50 [13] was 2.14 µM and the LC50 (50% net cell kill) [13] was 41.7 µM. The TGI ([13]; read-out: pTGI (converted)) was 8.32 µM, the GI50 [14] was 91.2 µM and the CC50 [14, 27] was greater than 100 µM. It also gave a TGI ([14]; read-out: pTGI (converted)) greater than 100 µM, a GI50 [15] of 24 µM and a CC50 [15, 27] greater than 100 µM. For the same compound, the TGI ([15]; read-out: pTGI (converted)) was 66.1 µM, the GI50 [16] was 28.2 µM and the CC50 [16, 27] was greater than 100 µM. The TGI ([16]; read-out: pTGI (converted)) was 89.1 µM, the GI50 [17] was 20 µM and the LC50 [17] was greater than 100 µM. For the same compound, the TGI ([17]; read-out: pTGI (converted)) was greater than 100 µM, the GI50 [18] was 11.5 µM and the CC50 [18, 27] was 91.2 µM. It also gave a TGI ([18]; read-out: pTGI (converted)) of 32.4 µM, a GI50 [19] of 14.1 µM and a CC50 [19, 27] greater than 100 µM. The TGI ([19]; read-out: pTGI (converted)) was 70.8 µM, the GI50 [20] was 15.8 µM and the CC50 [20, 27] was 89.1 µM. It also gave a TGI ([20]; read-out: pTGI (converted)) of 37.2 µM, a GI50 [21] of 17 µM and an LC50 [21] of 85.1 µM. For the same compound, the TGI ([21]; read-out: pTGI (converted)) was 38 µM, the GI50 [22] was 18.2 µM and the LC50 [22] was greater than 100 µM. For the same compound, the TGI ([22]; read-out: pTGI (converted)) was 43.7 µM, the growth at 100 µM [23] was 0% and the GI50 [24] was 29.5 µM. The CC50 [24, 27] was greater than 100 µM, the TGI ([24]; read-out: pTGI (converted)) was greater than 100 µM and the GI50 [25] was 6.31 µM. The LC50 (50% net cell kill) [25] was greater than 100 µM, the TGI ([25]; read-out: pTGI (converted)) was 39.8 µM and the GI50 [26] was 24.5 µM. For the same compound, the CC50 [26, 27] was greater than 100 µM and the TGI ([26]; read-out: pTGI (converted)) was 79.4 µM.
